Experiments:
Format in all cases: functional
Conditions in all cases: route oral
Rattus norvegicus [1] = assay: Antiinflammatory activity on Carrageenan rat's paw edema(CPE) after peroral administration of 100 mg/kg dose with control swelling of 73.7%
Rattus norvegicus [2] = assay: Antiinflammatory activity on Zymosan-induced rat's paw edema(ZPE) after peroral administration of 100 mg/kg dose with control swelling of 72.9%
How it was run: (§1)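 Male Wistar rats weighing about 150 g were dosed orally with compound suspended in 5% arabic gum. 1 h later, 1% zymosan in 0.1 mL saline was injected subplantarly into the hind paw. Paw volume was measured by plethysmograph before dosing and 4 h after zymosan, with edema as the volume difference. Inhibition % was derived from mean swelling versus the control group.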

Rattus norvegicus [3] = assay: Compound was tested for the inhibition of rat reversed passive Arthus pleurisy after peroral administration of 100 mg/kg dose at 0.58 mL of exudate volume with 0.82 mL of control (injected intrapleurally)
How it was run: (§2)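 Male Wistar rats (about 250 g) were given compound orally before the antiserum. Under ether anesthesia, 0.2 mL rabbit anti-egg albumin antiserum was injected intrapleurally. After 30 min, egg albumin (15 mg/100 g body weight in 0.1 mL saline) was given iv. Rats were killed 4.5 h later and the thoracic cavity was rinsed with 5 mL saline. Exudate volume and infiltrated cell number were measured, with inhibition % versus controls as mean ± SEM.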

Rattus norvegicus [4] = assay: Inhibition of Zymosan-induced rat's paw edema(ZPE) after peroral administration of 100 mg/kg dose.
How it was run: (§3)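 Male Wistar rats (about 150 g) were dosed orally with compound suspended in 5% arabic gum, 1 h before a subplantar hind-paw injection of 0.1 mL saline. The irritant was 1% zymosan for 33 or 1% λ-carrageenin for 34. Paw volume was measured by plethysmograph before dosing and at 4 h (zymosan) or 3 h (carrageenin). Swelling is relative to initial volume, as mean ± SEM. % inhibition is versus the control group's mean swelling.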

Rattus norvegicus [5] = assay: Inhibition of carrageenan-induced rat's paw edema (CPE) after peroral administration of 100 mg/kg dose.; how it was run: as §3
Rattus norvegicus [6] = assay: Compound was tested for the inhibition of rat reversed passive Arthus pleurisy after peroral administration of 100 mg/kg dose at 3.44*10e6 no of cells with 7.4*10e6 cells of control
How it was run: (§4)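 Male Wistar rats (about 250 g) under ether received 0.2 mL rabbit anti-egg-albumin antiserum intrapleurally. Thirty min later they got 15 mg EA/100 g body weight in 0.1 mL saline iv. Compounds were given orally beforehand. Rats were killed 4.5 h after induction and the thoracic cavity rinsed with 5 mL saline. Exudate volume and infiltrated cell count were read as mean ± SE. % inhibition is versus control.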

Rattus norvegicus [7] = assay: Antiinflammatory activity on Zymosan-induced rat's paw edema(ZPE) after peroral administration of 100 mg/kg dose with control swelling of 62.8%; how it was run: as §1
Rattus norvegicus [8] = assay: Compound was tested for the inhibition of rat reversed passive Arthus pleurisy after peroral administration of 100 mg/kg dose at 4.81*10e6 no of cells with 5.72*10e6 cells of control; how it was run: as §4
Rattus norvegicus [9] = assay: Antiinflammatory activity on Carrageenan rat's paw edema(CPE) after peroral administration of 100 mg/kg dose with control swelling of 68.1%
Rattus norvegicus [10] = assay: Compound was tested for the inhibition of rat reversed passive Arthus pleurisy after peroral administration of 100 mg/kg dose at 0.71 mL of exudate volume with 0.84 mL of control (injected intrapleurally); how it was run: as §2
Rattus norvegicus [11] = assay: Compound was tested for the inhibition of rat reversed passive Arthus pleurisy after peroral administration of 10 mg/kg dose at 0.44 mL of exudate volume with 0.68 mL of control (injected intrapleurally); how it was run: as §2
Rattus norvegicus [12] = assay: Antiinflammatory activity on Carrageenan rat's paw edema(CPE) after peroral administration of 30 mg/kg dose
Rattus norvegicus [13] = assay: Compound was tested for the inhibition of rat reversed passive Arthus pleurisy after peroral administration of 100 mg/kg dose at 1.52*10e6 no of cells with 3.24*10e6 cells of control; how it was run: as §2
Rattus norvegicus [14] = assay: Compound was tested for the inhibition of Zymosan-induced rat's paw edema(ZPE) after peroral administration of 30 mg/kg dose; how it was run: as §1
Rattus norvegicus [15] = assay: Compound was tested for the inhibition of arachidonic acid-induced rat's paw edema(APE) after peroral administration of 30 mg/kg dose
How it was run: (§5)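 Test: arachidonic acid paw edema in male Wistar rats of about 150 g. Oral dosing in 5% arabic gum came 1 h before subplantar injection of 1% arachidonic acid sodium salt in 0.1 mL saline into the hind paw. Plethysmograph paw volume was read before dosing and 1 h post-irritant, and edema = volume difference. % inhibition was taken from mean swelling against controls.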

Rattus norvegicus [16] = assay: Compound was tested for the inhibition of arachidonic acid-induced rat's paw edema(APE) after peroral administration of 100 mg/kg dose with control swelling of 51.6%; how it was run: as §5
Rattus norvegicus [17] = assay: Antiinflammatory activity on Carrageenan rat's paw edema(CPE) after peroral administration of 100 mg/kg dose with control swelling of 69.9%
Rattus norvegicus [18] = assay: Compound was tested for the inhibition of rat reversed passive Arthus pleurisy after peroral administration of 3 mg/kg dose at 3.17*10e6 no of cells with 3.24*10e6 cells of control; how it was run: as §4
Rattus norvegicus [19] = assay: Compound was tested for the inhibition of arachidonic acid-induced rat's paw edema(APE) after peroral administration of 30 mg/kg dose with control swelling of 33.8%; how it was run: as §5
Rattus norvegicus [20] = assay: Compound was tested for the inhibition of rat reversed passive Arthus pleurisy after peroral administration of 30 mg/kg dose at 0.33 mL of exudate volume with 0.68 mL of control (injected intrapleurally); how it was run: as §4
Rattus norvegicus [21] = assay: Antiinflammatory activity on Zymosan-induced rat's paw edema(ZPE) after peroral administration of 100 mg/kg dose with control swelling of 66.9%; how it was run: as §1
Rattus norvegicus [22] = assay: Compound was tested for the inhibition of arachidonic acid-induced rat's paw edema(APE) after peroral administration of 100 mg/kg dose; how it was run: as §5
Rattus norvegicus [23] = assay: Antiinflammatory activity on Zymosan-induced rat's paw edema(ZPE) after peroral administration of 30 mg/kg dose with control swelling of 66.9%; how it was run: as §1
Rattus norvegicus [24] = assay: Compound was tested for the inhibition of rat reversed passive Arthus pleurisy after peroral administration of 3 mg/kg dose at 0.6 mL of exudate volume with 0.68 mL of control (injected intrapleurally); how it was run: as §4
Rattus norvegicus [25] = assay: Compound was tested for the inhibition of Carrageenan rat's paw edema(CPE) after peroral administration of 30 mg/kg dose
Rattus norvegicus [26] = assay: Compound was tested for the inhibition of rat reversed passive Arthus pleurisy after peroral administration of 100 mg/kg dose at 0.12 mL of exudate volume with 0.68 mL of control (injected intrapleurally); how it was run: as §2
Rattus norvegicus [27] = assay: Compound was tested for the inhibition of rat reversed passive Arthus pleurisy after peroral administration of 10 mg/kg dose at 3.18*10e6 no of cells with 3.24*10e6 cells of control; how it was run: as §2
Rattus norvegicus [28] = assay: Compound was tested for the inhibition of rat reversed passive Arthus pleurisy after peroral administration of 30 mg/kg dose at 2.79*10e6 no of cells with 3.24*10e6 cells of control; how it was run: as §4

O=C(NCc1cccnc1)c1c(O)c2cccnc2n(-c2ccccc2)c1=O showed a Swelling (Rattus norvegicus [1]) of 62.8%, a Swelling (Rattus norvegicus [2]) of 54.3% and an inhibition in vivo at 100 mg/kg (Rattus norvegicus [3]) of 29.3%. The inhibition in vivo at 100 mg/kg (Rattus norvegicus [4]) was 25.5%, the inhibition in vivo at 100 mg/kg (Rattus norvegicus [5]) was 14.7% and the inhibition in vivo at 100 mg/kg (Rattus norvegicus [6]) was 53.5%.
Work on O=C(Nc1ccc([N+](=O)[O-])cc1)c1c(O)c2cccnc2n(-c2ccccc2)c1=O yielded a Swelling (Rattus norvegicus [7]) of 67.6%, an inhibition in vivo at 100 mg/kg (Rattus norvegicus [8]) of 18.5% and a Swelling (Rattus norvegicus [9]) of 85.7%. It also gave an inhibition in vivo at 100 mg/kg (Rattus norvegicus [4]) of -7.6%, an inhibition in vivo at 100 mg/kg (Rattus norvegicus [10]) of 16.7% and an inhibition in vivo at 100 mg/kg (Rattus norvegicus [5]) of -25.8%.
For O=C(Cn1c(=O)sc2ccc(Cl)cc21)N1CCN(CCO)CC1 [TIARAMIDE], the inhibition in vivo at 10 mg/kg (Rattus norvegicus [11]) was 40.7%, the Swelling (Rattus norvegicus [12]) was 64% and the inhibition in vivo at 100 mg/kg (Rattus norvegicus [13]) was 67.2%. For the same compound, the inhibition in vivo at 30 mg/kg (Rattus norvegicus [14]) was 15.1%, the inhibition in vivo at 30 mg/kg (Rattus norvegicus [15]) was 5% and the Swelling (Rattus norvegicus [16]) was 26.7%. The Swelling (Rattus norvegicus [17]) was 60.6%, the inhibition in vivo at 3 mg/kg (Rattus norvegicus [18]) was 2.7% and the Swelling (Rattus norvegicus [19]) was 32.1%. The inhibition in vivo at 30 mg/kg (Rattus norvegicus [20]) was 59.3%, the Swelling (Rattus norvegicus [21]) was 51.5% and the inhibition in vivo at 100 mg/kg (Rattus norvegicus [4]) was 23%. The inhibition in vivo at 100 mg/kg (Rattus norvegicus [22]) was 48.3%, the Swelling (Rattus norvegicus [23]) was 56.8% and the inhibition in vivo at 3 mg/kg (Rattus norvegicus [24]) was 13.6%. The inhibition in vivo at 30 mg/kg (Rattus norvegicus [25]) was 8.4%, the inhibition in vivo at 100 mg/kg (Rattus norvegicus [26]) was 94.9% and the inhibition in vivo at 100 mg/kg (Rattus norvegicus [5]) was 13.3%. For the same compound, the inhibition in vivo at 10 mg/kg (Rattus norvegicus [27]) was 2.3% and the inhibition in vivo at 30 mg/kg (Rattus norvegicus [28]) was 9.8%.

Source: ChEMBL document CHEMBL1126267, “A novel synthesis and potent antiinflammatory activity of 4-hydroxy-2(1H)-oxo-1-phenyl-1,8-naphthyridine-3-carboxamides” (1992)
